BP data for 10 molecules are collected here from ChEMBL document CHEMBL1121378, “Lipophilic and hydrophilic esters of 4-acetyl-2-(2-hydroxyethyl)-5,6-bis(4-chlorophenyl)-2H-pyridazin-3-one as antihypertensive agents” (1980).

In assay [1] the test system is Rattus norvegicus. Description: Antihypertensive activity in spontaneously hypertensive rats was measured as average blood pressure at 10 mg/kg, p.o. after 24 hours of postdose-2. Format: functional. The following applies: route oral. The method in brief:
(§1)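 SHR model with two successive doses, designated dose 1 and dose 2. Group-average blood pressure in mmHg was recorded before dosing and at 4 h and 24 h after each dose. The route is oral unless marked intra-arterial or subcutaneous. A table footnote marks doses that gave no significant lowering at 4 or 24 h postdose.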

The test system of assay [2] is Rattus norvegicus. The assay can be described thus: Antihypertensive activity in spontaneously hypertensive rats was measured as average blood pressure at 100 mg/kg, p.o. before predose. Conditions: route oral. It is filed as functional. The method, boiled down: as §1
In assay [3] the test system is Rattus norvegicus. The assay can be described thus: Antihypertensive activity in spontaneously hypertensive rats was measured as average blood pressure at 30 mg/kg, p.o. after 24 hours of postdose-1. Format: functional. Conditions: route oral. The method, boiled down: as §1
Assay [4] has as its system Rattus norvegicus. The assay can be described thus: Antihypertensive activity in spontaneously hypertensive rats was measured as average blood pressure at 30 mg/kg, po after 24 hours of postdose-2. It is filed as functional. The method, boiled down:
as §1

For assay [5], the system named is Rattus norvegicus. The assay can be described thus: Antihypertensive activity in spontaneously hypertensive rats was measured as average blood pressure at 10 mg/kg, p.o. before predose. Format: functional. The following applies: route oral. The method, boiled down:
as §1

Assay [6] deals with Rattus norvegicus. The assay can be described thus: Antihypertensive activity in spontaneously hypertensive rats was measured as average blood pressure at 10 mg/kg, p.o. after 4 hours of postdose-2. Format: functional. Conditions: route oral. The method, boiled down:
as §1

Assay [7] concerns Rattus norvegicus. Description: Antihypertensive activity in spontaneously hypertensive rats was measured as average blood pressure at 100 mg/kg, p.o. after 4 hours of postdose-2. Format: functional. Conditions: route oral. The method, boiled down: as §1
For assay [8], the system named is Rattus norvegicus. The assay can be described thus: Antihypertensive activity in spontaneously hypertensive rats was measured as average blood pressure at 100 mg/kg, p.o. after 4 hours of postdose-1. Format: functional. Conditions: route oral. The method, boiled down: as §1
Assay [9] has as its system Rattus norvegicus. The assay can be described thus: Antihypertensive activity in spontaneously hypertensive rats was measured as average blood pressure at 10 mg/kg, p.o. after 4 hours of postdose-1. It is filed as functional. The following applies: route oral. The method, boiled down:
as §1

For assay [10], the system named is Rattus norvegicus. Description: Antihypertensive activity in spontaneously hypertensive rats was measured as average blood pressure at 100 mg/kg, p.o. after 24 hours of postdose-2. It is filed as functional. Conditions: route oral. The method in brief: as §1
Assay [11] deals with Rattus norvegicus. The assay can be described thus: Antihypertensive activity in spontaneously hypertensive rats was measured as average blood pressure at 30 mg/kg, p.o. after 4 hours of postdose-2. It is filed as functional. The following applies: route oral. The method, boiled down: as §1
Assay [12] concerns Rattus norvegicus. The assay can be described thus: Antihypertensive activity in spontaneously hypertensive rats was measured as average blood pressure at 100 mg/kg, p.o. after 24 hours of postdose-1. It is filed as functional. Conditions: route oral. The method, boiled down:
as §1

The test system of assay [13] is Rattus norvegicus. The assay can be described thus: Antihypertensive activity in spontaneously hypertensive rats was measured as average blood pressure at 10 mg/kg, p.o. after 24 hours of postdose-1. Format: functional. Conditions: route oral. The method in brief:
as §1

Assay [14] deals with Rattus norvegicus. Description: Antihypertensive activity in spontaneously hypertensive rats was measured as average blood pressure at 30 mg/kg, po before predose. It is filed as functional. The method, boiled down:
as §1

Assay [15] has as its system Rattus norvegicus. The assay can be described thus: Antihypertensive activity in spontaneously hypertensive rats was measured as average blood pressure at 30 mg/kg, p.o. after 4 hours of postdose-1. The following applies: route oral. Format: functional. The method in brief:
as §1

Assay [16] relates to Rattus norvegicus. Description: Antihypertensive activity in spontaneously hypertensive rats was measured as average blood pressure at 13 mg/kg, p.o. after 24 hours of postdose-2. Format: functional. The following applies: route oral. The method in brief: as §1
The test system of assay [17] is Rattus norvegicus. The assay can be described thus: Antihypertensive activity in spontaneously hypertensive rats was measured as average blood pressure at 13 mg/kg, p.o. after 4 hours of postdose-2. It is filed as functional. Conditions: route oral. The method, boiled down:
as §1

Assay [18] deals with Rattus norvegicus. Description: Antihypertensive activity in spontaneously hypertensive rats was measured as average blood pressure at 13 mg/kg, p.o. before predose. It is filed as functional. The following applies: route oral. The method in brief:
as §1

Assay [19] relates to Rattus norvegicus. The assay can be described thus: Antihypertensive activity in spontaneously hypertensive rats was measured as average blood pressure at 13 mg/kg, p.o. after 4 hours of postdose-1. It is filed as functional. The following applies: route oral. The method, boiled down:
as §1

In assay [20] the test system is Rattus norvegicus. The assay can be described thus: Antihypertensive activity in spontaneously hypertensive rats was measured as average blood pressure at 13 mg/kg, po after 24 hours of postdose-1. Format: functional. The method, boiled down: as §1
Assay [21] deals with Rattus norvegicus. The assay can be described thus: Antihypertensive activity in spontaneously hypertensive rats was measured as average blood pressure at 100 mg/kg, p.o. after 24 hours of postdose-1; No significant lowering of blood pressure. It is filed as functional, organism-based. More on the design: dose 100 mg/kg. The method in brief:
as §1

Assay [22] relates to Rattus norvegicus. The assay can be described thus: Antihypertensive activity in spontaneously hypertensive rats was measured as average blood pressure at 100 mg/kg, po after 4 hours of postdose-1; No significant lowering of blood pressure. Format: functional, organism-based. More on the design: dose 100 mg/kg. The method, boiled down: as §1
Assay [23] deals with Rattus norvegicus. The assay can be described thus: Antihypertensive activity in spontaneously hypertensive rats was measured as average blood pressure at 50 mg/kg, p.o. after 24 hours of postdose-1. Conditions: route oral. It is filed as functional. The method, boiled down:
(§2)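 Spontaneously hypertensive rats dosed orally twice. Average blood pressure (mmHg) recorded before dosing and at 4 h and 24 h after the first dose and after the second dose. Postdose values checked for significant lowering against predose.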

The test system of assay [24] is Rattus norvegicus. Description: Antihypertensive activity in spontaneously hypertensive rats was measured as average blood pressure at 50 mg/kg, p.o. after 4 hours of postdose-1. Conditions: route oral. Format: functional. The method, boiled down: as §2
Assay [25] has as its system Rattus norvegicus. The assay can be described thus: Antihypertensive activity in spontaneously hypertensive rats was measured as average blood pressure at 50 mg/kg, p.o. before predose. Format: functional. The following applies: route oral. The method, boiled down:
as §2

Assay [26] deals with Rattus norvegicus. Description: Antihypertensive activity in spontaneously hypertensive rats was measured as average blood pressure at 50 mg/kg, p.o. after 24 hours of postdose-2. Format: functional. Conditions: route oral. The method in brief:
as §2

The subject of assay [27] is Rattus norvegicus. The assay can be described thus: Antihypertensive activity in spontaneously hypertensive rats was measured as average blood pressure at 50 mg/kg, po after 4 hours of postdose-2. Format: functional. The method, boiled down:
as §2

For assay [28], the system named is Rattus norvegicus. Description: Antihypertensive activity in spontaneously hypertensive rats was measured as average blood pressure at 15 mg/kg, p.o. after 4 hours of postdose-1; No significant lowering of blood pressure. Also noted: dose 15 mg/kg. Format: functional, organism-based. The method, boiled down:
as §1

Assay [29] has as its system Rattus norvegicus. Description: Antihypertensive activity in spontaneously hypertensive rats was measured as average blood pressure at 15 mg/kg, po after 24 hours of postdose-1; No significant lowering of blood pressure. Format: functional, organism-based. Also noted: dose 15 mg/kg. The method, boiled down:
as §1

As to `CC(=O)OCCn1nc(-c2ccc(Cl)cc2)c(-c2ccc(Cl)cc2)c(C(C)=O)c1=O`, the BP came to 176 mmHg in the assay on Rattus norvegicus [1]; 182 mmHg in the assay with Rattus norvegicus [2]; 165 mmHg with Rattus norvegicus [3]; 152 mmHg in the assay on Rattus norvegicus [4]; 183 mmHg in the assay with Rattus norvegicus [5]; 149 mmHg in the assay with Rattus norvegicus [6]. Also, the BP came to 122 mmHg in the assay on Rattus norvegicus [7]; 150 mmHg in the assay on Rattus norvegicus [8]; 162 mmHg in the assay on Rattus norvegicus [9]; 143 mmHg with Rattus norvegicus [10]; 140 mmHg in the assay on Rattus norvegicus [11]; 132 mmHg in the assay on Rattus norvegicus [12]. For the same molecule, the BP was 181 mmHg in the assay with Rattus norvegicus [13] and 183 mmHg in the assay on Rattus norvegicus [14].

Take `CCCCCCCCCCCCCCCCCC(=O)OCCn1nc(-c2ccc(Cl)cc2)c(-c2ccc(Cl)cc2)c(C(C)=O)c1=O`: the BP in the assay with Rattus norvegicus [15] amounted to 168 mmHg; with Rattus norvegicus [3] it was 162 mmHg; in the assay on Rattus norvegicus [4], 137 mmHg; in the assay on Rattus norvegicus [11], 142 mmHg; in the assay with Rattus norvegicus [14], 181 mmHg.

As to `Br.CC(=O)c1c(-c2ccc(Cl)cc2)c(-c2ccc(Cl)cc2)nn(CCOC(=O)CN)c1=O`, the BP with Rattus norvegicus [16] came to 170 mmHg; in the assay on Rattus norvegicus [17], 145 mmHg; in the assay on Rattus norvegicus [18], 182 mmHg; in the assay on Rattus norvegicus [19], 177 mmHg; in the assay with Rattus norvegicus [20], 154 mmHg.

In the case of `CC(=O)c1c(-c2ccc(Cl)cc2)c(-c2ccc(Cl)cc2)nn(CCOC(=O)CNC(=O)OCc2ccccc2)c1=O`, the BP entry with Rattus norvegicus [21] and with Rattus norvegicus [22] was “Not significant” each time.

As to `N=C(N)NCCN1CCCCCCC1` [GUANETHIDINE], the BP in the assay with Rattus norvegicus [23] was 166 mmHg; in the assay on Rattus norvegicus [24], 154 mmHg; with Rattus norvegicus [25] it was 187 mmHg; in the assay with Rattus norvegicus [26], 186 mmHg; in the assay on Rattus norvegicus [27], 138 mmHg.

With `CC(=O)c1c(-c2ccc(Cl)cc2)c(-c2ccc(Cl)cc2)nn(CCOC(=O)C(C)(C)C)c1=O`, the BP in the assay with Rattus norvegicus [15] turned out to be 200 mmHg; in the assay with Rattus norvegicus [3], 202 mmHg; in the assay with Rattus norvegicus [4], 205 mmHg; in the assay on Rattus norvegicus [11] it was 158 mmHg; with Rattus norvegicus [14], 205 mmHg.

Turning to `CC(=O)c1c(-c2ccc(Cl)cc2)c(-c2ccc(Cl)cc2)nn(CCOC(=O)Cc2ccccc2)c1=O`, the BP amounted to 165 mmHg in the assay with Rattus norvegicus [15]; 154 mmHg in the assay on Rattus norvegicus [3]; 127 mmHg in the assay with Rattus norvegicus [4]; 146 mmHg in the assay on Rattus norvegicus [11]; 174 mmHg in the assay with Rattus norvegicus [14].

Consider `CSCCC(N)C(=O)OCCn1nc(-c2ccc(Cl)cc2)c(-c2ccc(Cl)cc2)c(C(C)=O)c1=O` (stereo not given), for which the BP entry in the assay with Rattus norvegicus [28] and in the assay with Rattus norvegicus [29] was “Not significant” each time.

For `CC(=O)c1c(-c2ccc(Cl)cc2)c(-c2ccc(Cl)cc2)nn(CCOC(=O)C(NC(=O)OCc2ccccc2)C(C)C)c1=O` (stereo not given), the BP entry in the assay on Rattus norvegicus [21] and in the assay with Rattus norvegicus [22] was “Not significant” each time.

On to `CC(=O)c1c(-c2ccc(Cl)cc2)c(-c2ccc(Cl)cc2)nn(CCOC(=O)CCN)c1=O.Cl`, for which the BP is 209 mmHg in the assay with Rattus norvegicus [16]; 195 mmHg in the assay on Rattus norvegicus [17]; 215 mmHg in the assay with Rattus norvegicus [18]; 210 mmHg with Rattus norvegicus [19]; 215 mmHg in the assay with Rattus norvegicus [20].
